Laboratory results reported in ChEMBL document CHEMBL1146735, “Synthesis and biological activity of macrocyclic taxane analogues” (Bioorg Med Chem Lett, 2004).

Key:
Homo sapiens = species on record: Homo sapiens; assay: Compound was evaluated for the inhibition of tubulin polymerization; assay type: functional
Outline: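 Tubulin polymerization followed by optical density. The value is the compound concentration giving a change of 0.01 OD/h, divided by the corresponding concentration of paclitaxel.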

HCT-116 = assay: In vitro cytotoxicity against the paclitaxel sensitive human colon carcinoma cell line HCT116; assay type: functional, cell-based
Outline: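 HCT116 cells exposed to compound for 72 h. Viability read by MTS assay and IC50 derived from it.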

[1] = Compound was evaluated for the ratio of IC50 of A2780/tub cell line to that of IC50 of A2780 cell line; assay type: functional
Outline: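 Resistance ratio: IC50 in the A2780/tub line divided by the IC50 in parental A2780.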

[2] = Compound was evaluated for the ratio of HCT/mdr cell line to that of IC50 of HCT116 cell line; assay type: functional, HCT-116
Outline: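 Resistance ratio: IC50 in the HCT116/mdr line divided by the IC50 in parental HCT116.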

A2780 = assay: In vitro cytotoxicity against the paclitaxel sensitive […]; assay type: functional, cell-based; conditions: Homo sapiens
[3] = Compound was evaluated for the median survival time of compound treated mice to that of median survival time of the control mice at a dose of 120 mg/kg/injection
[4] = Compound was evaluated for the median survival time of compound treated mice to that of median survival time of the control mice at a dose of 200 mg/kg/injection; assay type: functional
Outline: (§1)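 Balb/c × DBA/2 F1 hybrid mice implanted intraperitoneally with a 2% (w/v) brei of M109 lung carcinoma. Treatment was by intraperitoneal injection on days 5 and 8 post-implant. Survival was followed daily to about 75–90 days, with an untreated control group in each experiment. %T/C = median survival of treated mice / median survival of controls × 100.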

[5] = Compound was evaluated for the median survival time of compound treated mice to that of median survival time of the control mice at a dose of 100 mg/kg/injection; assay type: functional; outline: as §1

SMILES	Tubulin (Homo sapiens)	IC50 (HCT-116) [nM]	R/S ratio [1]	R/S ratio [2]	IC50 (A2780) [nM]	T/C [3] [%]	T/C [4] [%]	T/C [5] [%]
CC(=O)O[C@H]1[C@@H]2CO[C@@H]2[C@@H]2OCOCCOC(=O)O[C@H]3C(=O)[C@@]2(C)[C@@H]1[C@H](OC(=O)c1ccccc1)[C@]1(O)C[C@H](OC(=O)[C@H](O)[C@@H](NC(=O)c2ccccc2)c2ccccc2)C(C)=C3C1(C)C	0.73	1.9	32	31	2.1	–	–	–
CC(=O)O[C@H]1[C@@H]2CO[C@@H]2[C@@H]2OCOCC(C)(C)COCO[C@H]3C(=O)[C@@]2(C)[C@@H]1[C@H](OC(=O)c1ccccc1)[C@]1(O)C[C@H](OC(=O)[C@H](O)[C@@H](NC(=O)c2ccccc2)c2ccccc2)C(C)=C3C1(C)C	2.87	17.2	23	11	18	118	–	–
CC(=O)O[C@H]1[C@@H]2CO[C@@H]2[C@@H]2OCOCCOCO[C@H]3C(=O)[C@@]2(C)[C@@H]1[C@H](OC(=O)c1ccccc1)[C@]1(O)C[C@H](OC(=O)[C@H](O)[C@@H](NC(=O)c2ccccc2)c2ccccc2)C(C)=C3C1(C)C	1.49	3	15	10	2.6	–	174	–
CC(=O)O[C@H]1[C@@H]2CO[C@@H]2[C@@H]2OCOCCOCO[C@H]3C(=O)[C@@]2(C)[C@@H]1[C@H](OC(=O)c1ccccc1)[C@]1(O)C[C@H](OC(=O)[C@H](O)[C@@H](NC(=O)OC(C)(C)C)c2ccccc2)C(C)=C3C1(C)C	0.67	0.8	6	12	18.5	–	–	190
